Bioassay records: PubChem BioAssay, NMMLSC
In the library only some 0.83% were active in any assay of this set; here they are far more common.
ABCG2 block: human ABCG2 inhibition, ABCB1 as counter-screen | 0.1% of 190,000 active | IgMXP3 cells, JC-1 efflux, flow cytometry | AID 1325 | Q9UNQ0 | inhibition, % at 6.6 µM;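 active = inhibition above 80%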;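 note: 0% = DMSO and 100% = nicardipine control wells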
Target sequence (Q9UNQ0 whole entry, looked up): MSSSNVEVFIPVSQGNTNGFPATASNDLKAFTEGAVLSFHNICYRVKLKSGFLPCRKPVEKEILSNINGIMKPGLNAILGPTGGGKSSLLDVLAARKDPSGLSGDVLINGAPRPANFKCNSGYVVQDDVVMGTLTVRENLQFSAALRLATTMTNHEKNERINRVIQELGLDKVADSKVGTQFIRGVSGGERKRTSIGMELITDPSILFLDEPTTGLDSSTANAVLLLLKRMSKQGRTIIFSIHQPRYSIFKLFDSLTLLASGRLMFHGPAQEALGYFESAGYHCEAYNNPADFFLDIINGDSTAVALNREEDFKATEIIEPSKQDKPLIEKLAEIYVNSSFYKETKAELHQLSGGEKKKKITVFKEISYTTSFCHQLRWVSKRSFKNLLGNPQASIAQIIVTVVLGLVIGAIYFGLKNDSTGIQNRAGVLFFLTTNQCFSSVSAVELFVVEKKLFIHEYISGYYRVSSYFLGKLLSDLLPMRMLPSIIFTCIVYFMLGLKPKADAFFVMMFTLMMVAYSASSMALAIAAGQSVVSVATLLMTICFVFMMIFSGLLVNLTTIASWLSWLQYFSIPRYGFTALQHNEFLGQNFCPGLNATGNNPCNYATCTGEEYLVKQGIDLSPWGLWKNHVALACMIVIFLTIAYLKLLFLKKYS
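Assay system – ABCG2 IgMXP3 and barcoded ABCB1 CCRF-Adr cell mix · Input – 3 million cells/mL in well · Reagent – JC-1 fluorescent substrate · Compound – single test compound dose, 6.6 µM final · Timing – 10 min exposure at 25 °C with rotation, no wash · Detection – flow cytometry of retained JC-1 fluorescence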
RGS7-Gao reg: regulators of human RGS7-Galphao interaction | P09471 | Multiplexed bead flow cytometry, RGS7-Galphao binding; actives lie on both sides | binding response (% of control), % at 10 µM | 0.35% of 220,000 active; in the data active = binding response below about 49% or above about 150%; inconclusive = no clear call, values can overlap the other calls; inactive = in between;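 note: fluorescent Galphao held in activated GDP-AlF4 state binding bead-coupled RGS7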
RGS16-Gao: RGS16-Galphao interaction regulator (human). binding response (% of control), % at 10 µM. AID 1441. 0.38% of 220,000 active. O15492+P09471. bead-based flow cytometry RGS16-Galphao binding, fluorescence; actives lie on both sides;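 note: Galphao activated by GDP with aluminum fluoride before binding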
RGS8-Gao: modulates binding of RGS8 to human Galphao; response (percent of control binding), % at 10 µM; multiplexed bead flow cytometry; actives lie on both sides; 0.34% of 220,000 active; P09471; in the data active = response below about 60% or above about 140%; inactive = in between;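 note: Galphao activated as the GDP aluminium fluoride complex binding bead-coupled RGS8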
RGS4-Gao reg: modulates binding of RGS4 to human Galphao; Multiplexed bead flow cytometry; actives lie on both sides; P09471; 0.33% of 220,000 active; AID 1415; binding response (% of control), % at 10 µM; in the data active = binding response below about 49% or above about 150%; inactive = in between;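 note: fluorescent Galphao activated with aluminum fluoride binding bead-coupled RGS4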
ABCB1 inh: blocks JC-1 efflux by human ABCB1 transporter | CCRF-Adr cells, flow cytometry | 0.067% of 190,000 active | inhibition, % at 6.6 µM; in the data active = inhibition above about 40%;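 note: 0% = vehicle and 100% = reference inhibitor; higher value means more JC-1 retained so stronger ABCB1 efflux block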
RGS-Gao: regulators of human RGS4-Galphao interaction; shares compounds with RGS16-Gao; RGS4–Galpha-o binding response, % at 10 µM; AID 1504; 99% of 1,600 active; multiplexed bead flow cytometry, RGS–Galpha-o binding;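 note: fluorescently labeled Galpha-o bound to GDP with aluminium fluoride binding biotinylated RGS beads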
Avidin counter: biotin-avidin bead binding disruption counter-screen | shares compounds with RGS16-Gao | streptavidin beads, fluorescein-biotin binding, flow cytometry | inhibition, % at 10 µM | 1,700 tested, under 10 active;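 active = inhibition above 50%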;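 note: median green fluorescence of gated singlet beads compared with DMSO control wells; 0% = DMSO wells and 100% = complete loss of bead fluorescence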
RGS8-Gao single: RGS8-Galphao interaction regulation, single point confirmation; 3% of 1,700 active; bead-based flow cytometry RGS8-Galphao binding, fluorescence; actives lie on both sides; binding response (% of control), % at 10 µM; shares compounds with RGS16-Gao; in the data active = binding response below about 72% or above about 130%; inactive = in between;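 note: Galphao activated as GDP AlF4 complex before binding bead RGS8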
RGS7-Gao confirm: RGS7-Galphao interaction regulation, single point confirmation; 7.8% of 1,700 active; response (percent of control binding), % at 10 µM; AID 1837; bead-based flow cytometry RGS7-Galphao binding; actives lie on both sides; shares compounds with RGS16-Gao; in the data active = response below about 75% or above about 130%; inactive = in between;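 note: fluorescent Galphao activated with GDP and aluminum fluoride binding bead-coupled RGS7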
RGS16-Gao conf: RGS16-Galphao interaction regulation, single point confirmation. bead-based flow cytometry, RGS16-Galphao binding; actives lie on both sides. AID 1838. shares compounds with RGS16-Gao. 4% of 1,700 active. response (% of control binding), % at 10 µM; in the data active = response below about 74% or above about 130%; inactive = in between;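 note: Galphao activated as the GDP aluminium fluoride complex binding bead-coupled RGS16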
RGS4-Gao confirm: RGS4-Galphao interaction regulation, single point confirmation. shares compounds with RGS16-Gao. RGS4-Galphao binding, multiplexed bead flow cytometry; actives lie on both sides. binding response (% of control), % at 10 µM. 4% of 1,700 active. AID 1840; in the data active = binding response below about 74% or above about 130%; inactive = in between
RGS19-Gao single: confirmation of regulators of human RGS19-Galphao interaction; shares compounds with RGS16-Gao; bead-based flow cytometry RGS19-Galphao binding; actives lie on both sides; response (percent of control binding), % at 10 µM; 5% of 1,700 active; AID 1841; in the data active = response below about 50% or above about 160%; inactive = in between;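 note: 100% = no compound control and 0% = blank background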
The depositor's hits bear a star; [ ] = remark or other dose. Unless noted, the rule behind the calls is not given here.

Screening N#C/C(=C\c1cccc(Cl)c1)c1n[nH]c(Cn2cncn2)n1 returned ABCG2 block 3, RGS7-Gao reg 99, RGS16-Gao 98, RGS8-Gao 99, RGS4-Gao reg 97 and ABCB1 inh 0.
`CCc1cc(C=NC2CCCCC2)c(O)s1` gave ABCG2 block 2, RGS7-Gao reg -28*, RGS16-Gao -39*, RGS8-Gao -0.4*, RGS4-Gao reg -60*, ABCB1 inh 1, Avidin counter -2, RGS8-Gao single 100, RGS7-Gao confirm 96, RGS16-Gao conf 99, RGS4-Gao confirm 99 and RGS19-Gao single 112.
`O=C(CSc1nnc(-c2ccncc2)o1)Nc1ccccc1Cl` gave ABCG2 block 3, RGS7-Gao reg 215*[activator], RGS16-Gao 250*[activator], RGS8-Gao 115, RGS4-Gao reg 133, ABCB1 inh 1, RGS-Gao 133*, Avidin counter -1, RGS8-Gao single 100, RGS7-Gao confirm 102, RGS16-Gao conf 101, RGS4-Gao confirm 101 and RGS19-Gao single 100.
For COc1ccc2c(CC(=O)OCC(=O)c3ccccc3OC)coc2c1 the results were ABCG2 block 7, RGS7-Gao reg 99, RGS16-Gao 99, RGS8-Gao 102, RGS4-Gao reg 99 and ABCB1 inh 1.
Screening Clc1ccc(C2=CSC3=NCCN23)cc1Cl returned ABCG2 block 2, RGS7-Gao reg -0.4*, RGS16-Gao -14*, RGS8-Gao 18*, RGS4-Gao reg -19*, ABCB1 inh 0, Avidin counter 0, RGS8-Gao single 102, RGS7-Gao confirm 91, RGS16-Gao conf 100, RGS4-Gao confirm 98 and RGS19-Gao single 104.
Screening COc1ccc2c(CC(=O)OCC(=O)c3ccc(F)cc3)coc2c1 returned ABCG2 block 1, RGS7-Gao reg 181*[activator], RGS16-Gao 105, RGS8-Gao 99, RGS4-Gao reg 113, ABCB1 inh 0, RGS-Gao 113*, Avidin counter -1, RGS8-Gao single 102, RGS7-Gao confirm 103, RGS16-Gao conf 102, RGS4-Gao confirm 105 and RGS19-Gao single 121.
Screening Cc1c(C(=O)NCCSCc2cccc(C(F)(F)F)c2)cnn1-c1ccc(F)cc1 returned RGS7-Gao reg inconclusive, RGS16-Gao 103.5, RGS8-Gao 102.3 and RGS4-Gao reg 106.0.
CC(C)NC(=O)c1ccc(C2SCC(=O)N2Cc2ccccc2)cc1 (stereo not given) was read as ABCG2 block 5, RGS7-Gao reg 254*[activator], RGS16-Gao 346*[activator], RGS8-Gao 90, RGS4-Gao reg 267*[activator], ABCB1 inh 1, Avidin counter -1, RGS8-Gao single 88, RGS7-Gao confirm 75*, RGS16-Gao conf 84, RGS4-Gao confirm 82 and RGS19-Gao single 71.
For COc1ccc(CC2CCOC2=O)cc1 (stereo not given) the results were ABCG2 block 0, RGS7-Gao reg 96, RGS16-Gao -31*, RGS8-Gao 92, RGS4-Gao reg 94, ABCB1 inh 0, RGS-Gao 94*, Avidin counter -1, RGS8-Gao single 102, RGS7-Gao confirm 106, RGS16-Gao conf 104, RGS4-Gao confirm 105 and RGS19-Gao single 94.
Screening CC1=NN(C(=O)COc2cc(C)ccc2C(C)C)C(O)(c2ccccc2)C1 (stereo not given) returned RGS7-Gao reg inconclusive, RGS16-Gao 105, RGS8-Gao 100 and RGS4-Gao reg 103.
`CCN=C1SC(CC(=O)Nc2ccccc2)C(=O)N1CC` (stereo not given) gave ABCG2 block 3, RGS7-Gao reg 102, RGS16-Gao 187, RGS8-Gao 113, RGS4-Gao reg 105 and ABCB1 inh 0.
For O=C(c1ccc([N+](=O)[O-])c(CS(=O)(=O)c2ccc(Cl)cc2)c1)N1CCCCC1 the results were ABCG2 block 1, RGS7-Gao reg 109, RGS16-Gao 117, RGS8-Gao 108, RGS4-Gao reg 107 and ABCB1 inh 1.
Cc1ccc(Sc2c(C)nn(C(=O)c3cccc(S(=O)(=O)N4CCOCC4)c3)c2C)cc1 was read as ABCG2 block 4, RGS7-Gao reg 99, RGS16-Gao 85, RGS8-Gao 98, RGS4-Gao reg 97 and ABCB1 inh 1.
`CCN1CCCC1CNC(=O)C1CCN(Cc2nc(-c3cccc(Br)c3)oc2C)CC1` (stereo not given) gave ABCG2 block 2, RGS7-Gao reg 102, RGS16-Gao 96, RGS8-Gao 101, RGS4-Gao reg 104 and ABCB1 inh 1.
Screening CC(C)Oc1cccc(C(=O)C2CCCN(C(=O)c3ccnn3C)C2)c1 (stereo not given) returned ABCG2 block -2, RGS7-Gao reg 100, RGS16-Gao 100, RGS8-Gao 101, RGS4-Gao reg 101 and ABCB1 inh -2.
CSc1ccccc1NC(=O)c1ccc(C)o1 was read as ABCG2 block 2, RGS7-Gao reg 101, RGS16-Gao 112, RGS8-Gao 102, RGS4-Gao reg 102 and ABCB1 inh 0.
Screening O=C(CS(=O)(=O)c1ccccc1)Nc1ccc(S(=O)(=O)Nc2ncccn2)cc1 returned ABCG2 block 0, RGS7-Gao reg 35*, RGS16-Gao 26, RGS8-Gao 32*, RGS4-Gao reg 35*, ABCB1 inh 0, Avidin counter 0, RGS8-Gao single 97, RGS7-Gao confirm 91, RGS16-Gao conf 96, RGS4-Gao confirm 94 and RGS19-Gao single 90.
